# Assay results reported in article PMC8245906 (Acta Pharmaceutica Sinica. B, 2021).
# Where two headings read alike, the source gives them in different places.
# Key:
# [1] = Microsomal stability in CD-1 mice liver microsomes; assay type: in vitro ADME; conditions: for microsomal CLint at 1 μmol/L: CD-1, mouse, liver microsomes, pH 7.4
# Method in brief: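 Mouse liver microsomes (0.5 mg/mL protein, final) in 0.1 mol/L potassium phosphate, pH 7.4, 37 °C, with 1 mmol/L NADPH and 1 mmol/L MgCl₂. Started by adding test compound (1 µmol/L final). A no-NADPH control was run in parallel. Sampled at 0, 5, 15, 30 and 60 min and quenched in acidified acetonitrile. LC/MS/MS gave t1/2 and CLint. At least duplicate independent assays.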
# [2] = Plasma stability in human plasma; assay type: in vitro ADME; conditions: 1 μmol/L, 80% plasma, 37 °C
# Method in brief: (§1)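 Test compound (1 µmol/L final) incubated in duplicate in pooled plasma diluted to 80% in 0.1 mol/L potassium phosphate, pH 7.4, at 37 °C. Aliquots taken at 0, 1, 3, 6 and 24 h, quenched with acetonitrile containing 0.1% formic acid, and centrifuged. Supernatant analysed by LC/MS/MS to derive plasma t1/2.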
# SARS-CoV-2 [3] = conditions: Vero E6 cells, cited from earlier work
# [4] = Plasma stability in CD-1 mouse plasma; assay type: in vitro ADME, CD-1 mice
# Method in brief: as §1
# [5] = system: major CYP enzymes including 1A1, 1A2, 2B6, 2C8, 2C9, 2C19, 2D6, 3A4, or 3A5; conditions: cited from earlier work
# SARS-CoV-2 [6] = conditions: read-out: EC50 against SARS-CoV-2; A549-hACE2 cells; cited from earlier work
# [7] = Pharmacokinetics and oral bioavailability of GS-441524 in CD-1 mice; assay type: in vivo
# SARS-CoV-2 [8] = conditions: Calu-3 2B4 cells, cited from earlier work
# [9] = Microsomal stability in human liver microsomes; assay type: in vitro ADME; conditions: for microsomal CLint at 1 μmol/L: human, liver microsomes, pH 7.4
# Method in brief: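 Human liver microsomes (0.5 mg/mL protein) in 0.1 mol/L potassium phosphate, pH 7.4, 37 °C, with 1 mmol/L NADPH and 1 mmol/L MgCl₂, or without NADPH. Test compound at 1 µmol/L final. For CYP3A inhibition, cobicistat was pre-incubated 5 min before the compound. Sampled at 0–60 min and quenched with acidified acetonitrile. LC/MS/MS gave t1/2 and CLint; at least duplicate.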
# [10] = Tissue distribution of GS-441524 and GS-443902 in CD-1 mice after oral dosing; assay type: in vivo; conditions: 20 mg/kg oral dose
# CYP 2C8, 2D6 and 3A4 = conditions: cited from earlier work
# [11] = human, after iv infusion of RDV, phase I; cited from earlier work
# P-glycoprotein (P-gp) = conditions: cited from earlier work
# [12] = read-out: EC50 against SARS-CoV-2
# [13] = read-out: EC90 against SARS-CoV-2
# [14] = male, CD-1, mouse, plasma, iv, 5 mg/kg
# [15] = male, CD-1, mouse, plasma, po, 10 mg/kg
smiles,measurement,setting,value
N#C[C@@]1(c2ccc3c(N)ncnn23)O[C@H](CO)[C@@H](O)[C@H]1O [GS-441524],microsomal CLint at 1 μmol/L,[1],1.7 ± 0.4 µL/min/mg
same,Remaining percentage at 60 min in MLMs,"[1]; with NADPH, 60 min",over 91%
same,Plasma stability t1/2 Human,[2],>24 h
same,EC50,SARS-CoV-2 [3]; [12],470 nM
same,EC90,SARS-CoV-2 [3]; [13],710 nM
same,Plasma stability t1/2 Mouse,"[4]; 1 μmol/L, 80% CD-1 mouse plasma, 37 °C",>24 h
same,Substrate of major CYP enzymes,[5],not a substrate
same,EC50,SARS-CoV-2 [6],870 nM
same,MRT,[7]; [14],1.7 h
same,Tmax,[7]; [14],0.083 h
same,Vd,[7]; [14],4.2 L/kg
same,clearance,[7]; [14],20 mL/min/kg
same,half-life,[7]; [14],2.5 h
same,AUC,"[7]; male, CD-1, mouse, plasma, iv, 5 mg/kg, AUC0‒t, iv 5 mg/kg, CD-1 mice",14.8 µM·h
same,AUC,"[7]; male, CD-1, mouse, plasma, iv, 5 mg/kg, AUC0‒∞, iv 5 mg/kg, CD-1 mice",14.8 µM·h
same,Cmax,"[7]; male, CD-1, mouse, plasma, iv, 5 mg/kg, Cmax, iv 5 mg/kg, CD-1 mice",11.6 µM
same,MRT,[7]; [15],4.2 h
same,Tmax,[7]; [15],1 h
same,half-life,[7]; [15],2.9 h
same,AUC,"[7]; male, CD-1, mouse, plasma, po, 10 mg/kg, AUC0‒t, po 10 mg/kg, CD-1 mice",16.8 µM·h
same,AUC,"[7]; male, CD-1, mouse, plasma, po, 10 mg/kg, AUC0‒∞, po 10 mg/kg, CD-1 mice",16.8 µM·h
same,CL (clearance),"[7]; po 10 mg/kg, CD-1 mice",33.3 mL/min/kg
same,V (volume of distribution),"[7]; po 10 mg/kg, CD-1 mice",8.4 L/kg
same,Plasma level from 0.25 to 2 h,"[7]; po 10 mg/kg, CD-1 mice, 0.25 to 2 h",> 2 µM
same,Cmax,"[7]; po 10 mg/kg, CD-1 mice, plasma, 10 mg/kg",3.28 µM
same,EC50,SARS-CoV-2 [8]; [12],620 nM
same,EC90,SARS-CoV-2 [8]; [13],1340 nM
same,microsomal CLint at 1 μmol/L,[9],1.9 ± 0.1 µL/min/mg
same,Remaining percentage at 60 min in HLMs,"[9]; with NADPH, 60 min",over 91%
same,Concentration in lung within the first 4 h,[10]; lung,≥ 2.2 µM
same,Concentration in plasma within the first 4 h,[10]; plasma,≥ 2.2 µM
"CCC(CC)COC(=O)[C@H](C)N[P@](=O)(OC[C@H]1O[C@@](C#N)(c2ccc3c(N)ncnn23)[C@H](O)[C@@H]1O)Oc1ccccc1 [RDV, Remdesivir]",microsomal CLint at 1 μmol/L,[1],1680 ± 130 µL/min/mg
same,Microsomal stability MLMs t1/2,"[1]; with cofactor NADPH, 1 μmol/L compound, 0.5 mg/mL microsomal protein",48 ± 6 s
same,"Substrate for CYP 2C8, 2D6 and 3A4","CYP 2C8, 2D6 and 3A4",substrate
same,half-life at 1 μmol/L,"[4]; CD-1, mouse, plasma (80% in buffer), pH 7.4",< 1 min
same,Stability in CD-1 mouse plasma (in words),[4]; wild-type CD-1 mouse plasma,undetectable within seconds
same,Plasma half-life (t1/2),[11],about 1 h
same,Substrate of P-glycoprotein (P-gp),P-glycoprotein (P-gp),substrate
same,Remaining percentage of intact RDV at 60 min with NADPH/Cobi,"[9]; HLMs, with NADPH/Cobi, 60 min",38.5%
same,Remaining percentage of intact RDV at 60 min without NADPH,"[9]; HLMs, without NADPH, 60 min",26.1%
same,microsomal CLint at 1 μmol/L,[9],1260 ± 68.6 µL/min/mg
